In ChEMBL document CHEMBL2021809, “Synthesis, biological evaluation and molecular modeling study of pyrazole and pyrazoline derivatives as selective COX-2 inhibitors and anti-inflammatory agents. Part 2” (Bioorg Med Chem, 2012):

Legend:
[1] = target: T1, Prostaglandin G/H synthase 1 (Ovis aries, UniProt P05979); assay: Inhibition of ovine COX1 by enzyme immuno assay
T1 sequence (P05979 whole entry): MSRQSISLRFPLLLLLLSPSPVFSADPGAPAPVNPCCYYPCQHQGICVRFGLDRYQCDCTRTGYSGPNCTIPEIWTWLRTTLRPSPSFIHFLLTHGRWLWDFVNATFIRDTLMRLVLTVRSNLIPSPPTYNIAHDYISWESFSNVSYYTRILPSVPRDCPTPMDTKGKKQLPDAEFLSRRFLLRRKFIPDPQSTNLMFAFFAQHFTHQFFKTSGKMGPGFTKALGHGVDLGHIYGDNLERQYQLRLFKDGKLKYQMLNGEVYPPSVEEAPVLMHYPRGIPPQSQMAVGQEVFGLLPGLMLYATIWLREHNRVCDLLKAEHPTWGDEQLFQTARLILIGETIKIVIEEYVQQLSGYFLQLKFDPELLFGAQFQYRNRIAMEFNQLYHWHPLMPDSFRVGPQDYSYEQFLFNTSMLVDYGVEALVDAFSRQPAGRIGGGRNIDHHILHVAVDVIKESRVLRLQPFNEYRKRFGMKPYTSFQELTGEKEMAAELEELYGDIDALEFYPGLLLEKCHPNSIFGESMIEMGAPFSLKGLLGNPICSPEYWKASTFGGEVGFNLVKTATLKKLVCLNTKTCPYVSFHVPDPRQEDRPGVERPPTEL

[2] = test system: Rattus norvegicus; assay: Antiinflammatory activity in rat assessed as inhibition of carrageenan-induced foot paw edema at 200 mg/kg, ip measured after 2 hrs; format: functional; conditions: route intraperitoneal
Method in brief: (§1)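 Edema was induced in the rat paw with carrageenan. The read-out was percent reduction of edema at 2 h for each single dose. Test doses were 100 and 200 mg/kg. The reference agent was given at 50 and 100 mg/kg ip.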

[3] = test system: Rattus norvegicus; assay: Antiinflammatory activity in ip dosed rat assessed as inhibition of carrageenan-induced foot paw edema measured after 2 hrs; format: functional
[4] = test system: Rattus norvegicus; assay: Antiinflammatory activity in rat assessed as inhibition of carrageenan-induced foot paw edema at 100 mg/kg, ip measured after 2 hrs; format: functional; conditions: route intraperitoneal; method in brief: as §1
[5] = test system: Rattus norvegicus; assay: Antiinflammatory activity in rat assessed as inhibition of carrageenan-induced foot paw edema at 50 mg/kg, ip measured after 2 hrs; format: functional; conditions: route intraperitoneal; method in brief: as §1

Structure (SMILES)	IC50 [1]	inhibition in vivo at 200 mg/kg [2]	ED50 [3]	inhibition in vivo at 100 mg/kg [4]	inhibition in vivo at 50 mg/kg [5]
O=C(/C(=C/c1ccc(O)cc1)C(=O)C(F)(F)F)c1ccc(Cl)cc1	> 50 µM	78.9%	366 µmol/kg	39.2%	–
Oc1ccc(/C=C2\C(c3ccc(Cl)cc3)=NN=C2C(F)(F)F)cc1	> 50 µM	81.4%	370 µmol/kg	35.3%	–
FC(F)(F)c1[nH]nc(-c2ccc(Cl)cc2)c1Cc1ccccc1	> 50 µM	–	–	–	–
O=C(/C(=C/c1ccco1)C(=O)C(F)(F)F)c1ccc(Cl)cc1	> 50 µM	–	–	–	–
O=C(O)Cc1ccccc1Nc1c(Cl)cccc1Cl [DICLOFENAC SODIUM]	–	–	198 µmol/kg	87.3%	48.7%
Cc1ccc(C2=NNC3(C2)C(=O)Nc2ccc(F)cc23)cc1 (centres undefined)	> 50 µM	–	–	–	–
O=C(/C(=C/c1ccccc1O)C(=O)C(F)(F)F)c1ccc(Cl)cc1	> 50 µM	–	–	–	–
N#CC(C#N)=Cc1c(C(F)(F)F)nn(-c2ccccc2)c1-c1ccc(Cl)cc1	> 50 µM	–	–	–	–
FC(F)(F)C1=NN=C(c2ccc(Cl)cc2)/C1=C\c1ccco1	> 50 µM	–	–	–	–
FC(F)(F)c1cc(/N=C/c2c(C(F)(F)F)nn(-c3ccccc3)c2-c2ccc(Cl)cc2)cc(C(F)(F)F)c1	> 50 µM	89.3%	170 µmol/kg	52%	–
Cc1ccc(-c2cc(C(F)(F)F)nn2-c2ccc(S(N)(=O)=O)cc2)cc1 [CELECOXIB]	–	–	185 µmol/kg	83%	57%

The next lines start with results.

IC50 [1]	Structure (SMILES)	inhibition in vivo at 200 mg/kg [2]	ED50 [3]	inhibition in vivo at 100 mg/kg [4]	inhibition in vivo at 50 mg/kg [5]
> 50 µM	O=[N+]([O-])c1ccc(/N=C/c2c(C(F)(F)F)nn(-c3ccccc3)c2-c2ccc(Cl)cc2)cc1	86.7%	243 µmol/kg	43.7%	–
> 50 µM	O=[N+]([O-])c1cccc(/C=C2\C(c3ccc(Cl)cc3)=NN=C2C(F)(F)F)c1	84.5%	318 µmol/kg	37.6%	–
> 50 µM	COc1ccc(/C=C2\C(c3ccc(Cl)cc3)=NN=C2C(F)(F)F)cc1	69.1%	405 µmol/kg	33.4%	–
> 50 µM	COc1ccc(/C=C(/C(=O)c2ccc(Cl)cc2)C(=O)C(F)(F)F)cc1	52.4%	528 µmol/kg	26.3%	–
> 50 µM	Oc1ccccc1/C=C1\C(c2ccc(Cl)cc2)=NN=C1C(F)(F)F	–	–	–	–
> 50 µM	O=C(/C(=C/c1cccc([N+](=O)[O-])c1)C(=O)C(F)(F)F)c1ccc(Cl)cc1	80%	343 µmol/kg	37.9%	–
> 50 µM	O=C1Nc2ccc(F)cc2C12CC(c1ccc(Br)cc1)=NN2 (centres undefined)	–	–	–	–
> 50 µM	COc1ccc(/C=C(/C(=O)c2ccc(Cl)cc2)C(=O)C(F)(F)F)cc1OC	80.2%	321 µmol/kg	38.7%	–
> 50 µM	FC(F)(F)c1nn(-c2ccccc2)c(-c2ccc(Cl)cc2)c1/C=N/c1ccccc1Cl	–	–	–	–
> 50 µM	COc1ccc(/C=C2\C(c3ccc(Cl)cc3)=NN=C2C(F)(F)F)cc1OC	88.7%	298 µmol/kg	42%	–
> 50 µM	FC(F)(F)c1nn(-c2ccccc2)c(-c2ccc(Cl)cc2)c1/C=N/c1ccc(Br)cc1	61.1%	335 µmol/kg	25.2%	–
